In data set [1] the test system is Mycobacterium tuberculosis. Put plainly: Antimycobacterial activity against Mycobacterium tuberculosis H37Rv CNCTC My 331/88 after 14 days. The note with it: H37Rv CNCTC My 331/88, 336 h. Format: functional. An outline of the steps:
(§1)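 M. tuberculosis strains (H37Rv and clinical MDR/XDR isolates) tested by microdilution in Šula's semisynthetic medium. Compounds were dissolved in DMSO and tested at 32 to 0.03 µM in twofold steps. Inoculum was a 1.0 McFarland suspension diluted 10-3. Plates were incubated at 37 °C and read at 14 and 21 days.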

Data set [2] relates to Mycobacterium tuberculosis. Description: Antimycobacterial activity against Mycobacterium tuberculosis H37Rv CNCTC My 331/88 after 21 days. Format: functional. The settings on record: H37Rv CNCTC My 331/88, 504 h. Summed up: as §1
For data set [3], the system named is Mycobacterium avium. Description: Antimycobacterial activity against Mycobacterium avium CNCTC My 330/88 after 14 days. The note with it: CNCTC My 330/88, 336 h. The data set is classed as functional. An outline of the steps:
(§2)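 M. avium was tested by microdilution in Šula's semisynthetic medium, with compounds dissolved in DMSO and serially diluted from 1000 down to 1. Inoculum was a 1.0 McFarland suspension diluted 10-5. Plates were incubated at 37 °C and read at 14 and 21 days. […] Isoniazid and rifampicin served as standards.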

In data set [4] the test system is Mycobacterium avium. Description: Antimycobacterial activity against Mycobacterium avium CNCTC My 330/88 after 21 days. Format: functional. The settings on record: CNCTC My 330/88, 504 h. An outline of the steps:
as §2

The test system of data set [5] is Mycobacterium kansasii. Put plainly: Antimycobacterial activity against Mycobacterium kansasii CNCTC My 235/80 after 7 days. Format: functional. The settings on record: CNCTC My 235/80, 168 h. Summed up: (§3)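 Microdilution in Šula's semisynthetic medium; compounds in DMSO at 32–0.03 µM. Inoculum from 1.0 McFarland suspension diluted 10-4. […] Isoniazid and rifampicin as reference drugs.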

The subject of data set [6] is Mycobacterium kansasii. Put plainly: Antimycobacterial activity against Mycobacterium kansasii CNCTC My 235/80 after 14 days. The settings on record: CNCTC My 235/80, 336 h. The data set is classed as functional. An outline of the steps:
as §3

Data set [7] has as its system Mycobacterium kansasii. Description: Antimycobacterial activity against Mycobacterium kansasii CNCTC My 235/80 after 21 days. The note with it: CNCTC My 235/80, 504 h. Format: functional. An outline of the steps:
as §3

The subject of data set [8] is Mycobacterium kansasii. Description: Antimycobacterial activity against Mycobacterium kansasii 6509/96 after 7 days. Format: functional. The settings on record: 6509/96, 168 h. An outline of the steps:
as §3

Data set [9] concerns Mycobacterium kansasii. Description: Antimycobacterial activity against Mycobacterium kansasii 6509/96 after 14 days. Format: functional. The settings on record: 6509/96, 336 h. An outline of the steps: as §3
The test system of data set [10] is Mycobacterium kansasii. Put plainly: Antimycobacterial activity against Mycobacterium kansasii 6509/96 after 21 days. The data set is classed as functional. The settings on record: 6509/96, 504 h. An outline of the steps: as §3
Data set [11] has as its system Mycobacterium tuberculosis. Put plainly: Antimycobacterial activity against XDR Mycobacterium tuberculosis Praha 131 after 14 days. The data set is classed as functional. The note with it: Praha 131, 336 h. An outline of the steps: as §1
Data set [12] relates to Mycobacterium tuberculosis. Description: Antimycobacterial activity against XDR Mycobacterium tuberculosis Praha 131 after 21 days. Format: functional. The note with it: Praha 131, 504 h. Summed up: as §1
Data set [13] relates to Staphylococcus aureus. Put plainly: Antibacterial activity against Staphylococcus aureus subsp. aureus ATCC 29213 CCM 4223 at highest concentration measured after 24 to 48 hrs by alamar blue dye based broth microdilution assay. Format: functional, organism-based.
Data set [14] relates to Staphylococcus aureus. Description: Antibacterial activity against methicillin-resistant Staphylococcus aureus subsp. aureus ATCC 43300 CCM 4750 at highest concentration measured after 24 to 48 hrs by alamar blue dye based broth microdilution assay. The data set is classed as functional, organism-based. (In general: Resazurin is reduced to fluorescent resorufin, in cell work by metabolically active cells.)

Data set [15] relates to Staphylococcus epidermidis. Put plainly: Antibacterial activity against Staphylococcus epidermidis at highest concentration measured after 24 to 48 hrs by alamar blue dye based broth microdilution assay. The data set is classed as functional, organism-based.
Another data set relates to Enterococcus faecalis. Put plainly: Antibacterial activity against Enterococcus faecalis ATCC 29212 CCM 4224 at highest concentration measured after 24 to 48 hrs by alamar blue dye based broth microdilution assay. Format: functional, organism-based.
For a further data set, the system named is Escherichia coli. Description: Antibacterial activity against Escherichia coli ATCC 25922 CCM 3954 at highest concentration measured after 24 to 48 hrs by alamar blue dye based broth microdilution assay. Format: functional, organism-based.
Another data set deals with Klebsiella pneumoniae. Description: Antibacterial activity against Klebsiella pneumoniae at highest concentration measured after 24 to 48 hrs by alamar blue dye based broth microdilution assay. Format: functional, organism-based.
The subject of the next data set is Serratia marcescens. Description: Antibacterial activity against Serratia marcescens at highest concentration measured after 24 to 48 hrs by alamar blue dye based broth microdilution assay. Format: functional, organism-based.
The test system of the next data set is Pseudomonas aeruginosa. Description: Antibacterial activity against Pseudomonas aeruginosa ATCC 27853 CCM 3955 at highest concentration measured after 24 to 48 hrs by alamar blue dye based broth microdilution assay. The data set is classed as functional, organism-based.
For the next data set, the system named is Candida albicans. Description: Antifungal activity against Candida albicans ATCC 24433 CCM 8320 at highest concentration measured after 24 to 48 hrs by alamar blue dye based broth microdilution assay. Format: functional, organism-based.
In a further data set the test system is Pichia kudriavzevii. Description: Antifungal activity against Candida krusei ATCC 6258 CCM8271 at highest concentration measured after 24 to 48 hrs by alamar blue dye based broth microdilution assay. The data set is classed as functional, organism-based.
Another data set has as its system Candida parapsilosis. Description: Antifungal activity against Candida parapsilosis ATCC 22019 CCM 8260 at highest concentration measured after 24 to 48 hrs by alamar blue dye based broth microdilution assay. The data set is classed as functional, organism-based.
For the next data set, the system named is Candida tropicalis. Description: Antifungal activity against Candida tropicalis ATCC 750 CCM 8264 at highest concentration measured after 24 to 48 hrs by alamar blue dye based broth microdilution assay. Format: functional, organism-based.
For a further data set, the system named is Aspergillus fumigatus. Put plainly: Antifungal activity against Aspergillus fumigatus ATCC 204305 at highest concentration measured after 24 to 48 hrs by alamar blue dye based broth microdilution assay. Format: functional, organism-based.
For another data set, the system named is Aspergillus flavus. Description: Antifungal activity against Aspergillus flavus CCM 8363 at highest concentration measured after 24 to 48 hrs by alamar blue dye based broth microdilution assay. The data set is classed as functional, organism-based.
The subject of a further data set is Lichtheimia corymbifera. Put plainly: Antifungal activity against Lichtheimia corymbifera CCM 8077 at highest concentration measured after 24 to 48 hrs by alamar blue dye based broth microdilution assay. The data set is classed as functional, organism-based.
The subject of data set [16] is Trichophyton interdigitale. Put plainly: Antifungal activity against Trichophyton interdigitale ATCC 9533 CCM 8377 at highest concentration measured after 72 to 120 hrs by alamar blue dye based broth microdilution assay. Format: functional.
The next data set concerns HepG2. Description: Cytotoxicity against human HepG2 cells assessed as reduction in cell viability after 48 hrs by CellTiter 96 aqueous one solution assay. The data set is classed as cell-based. The note with it: HepG2, 48 h.
The nature of data set [17]: Cytotoxicity against human HepG2 cells assessed as cell viability at 30 uM after 48 hrs by CellTiter 96 aqueous one solution assay relative to control. Format: cell-based. The note with it: read-out: Activity. Summed up:
(§4)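 HepG2 (DMEM, 10% FBS, 1 mM pyruvate) or A431 (DMEM, 10% FBS) seeded 10,000 cells/well, 24 h at 37 °C, 5% CO2, then 30 µM compound for 48 h. MTS reagent 60 min, absorbance 490 nm, background subtracted; 0.1% DMSO vehicle = 100%, 10% SDS = 0% viability.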

In another data set the test system is A-431. Put plainly: Cytotoxicity against human A431 cells assessed as reduction in cell viability after 48 hrs by CellTiter 96 aqueous one solution assay. Format: cell-based. The settings on record: A-431, 48 h.
Data set [18] in a line: Cytotoxicity against human A431 cells assessed as cell viability at 30 uM after 48 hrs by CellTiter 96 aqueous one solution assay relative to control. The data set is classed as cell-based, A-431. The settings on record: read-out: Activity. An outline of the steps: as §4

In brackets after ≈: the same amount, converted by molar mass. Activity calls are given as the source filed them. The rule behind the calls is not given here.

As usually defined, the MIC99 is an inhibitory concentration at the 99% level, which refers to growth in some studies and to a panel of isolates in others. A lower MIC99 goes with greater potency. The IC50 is the midpoint of a concentration-inhibition curve. `CCn1c(SCc2ccccc2)nnc1-c1cc([N+](=O)[O-])cc([N+](=O)[O-])c1`: the MIC99 in data set [1] stood at 0.03 µM (≈ 0.0116 µg/mL); in [2], 0.03 µM (≈ 0.0116 µg/mL); against Mycobacterium avium [3], 250 µM (≈ 96.4 µg/mL); in the data set on Mycobacterium avium [4], 250 µM (≈ 96.4 µg/mL); in the data set with Mycobacterium kansasii [5], 0.03 µM (≈ 0.0116 µg/mL); against Mycobacterium kansasii [6] it was 0.03 µM (≈ 0.0116 µg/mL). Moreover, the MIC99 (in the data set with Mycobacterium kansasii [7]; with Mycobacterium kansasii [8]; against Mycobacterium kansasii [9]; against Mycobacterium kansasii [10]; in data set [11]; in data set [12]) was 0.03 µM (≈ 0.0116 µg/mL) each time. Further, the result (in the data set with Staphylococcus aureus [13]; in the data set on Staphylococcus aureus [14]; in data set [15]; in the data set with Enterococcus faecalis; in the data set with Escherichia coli; in the data set on Klebsiella pneumoniae) was inactive. The result with Serratia marcescens, in the data set on Pseudomonas aeruginosa, with Candida albicans, in the data set on Pichia kudriavzevii, in the data set on Candida parapsilosis and in the data set with Candida tropicalis was inactive. The outcome (in the data set on Aspergillus fumigatus; in the data set on Aspergillus flavus; in the data set with Lichtheimia corymbifera; in [16]) was inactive. Further, the IC50 with HepG2 and in the data set on A-431 was above 30 µM throughout. The viability at 48 h, 30 µM is 156% in data set [17] and 90% in data set [18].
For `CO[C@H]1/C=C/O[C@@]2(C)Oc3c(C)c(O)c4c(O)c(c(/C=N/N5CCN(C)CC5)c(O)c4c3C2=O)NC(=O)/C(C)=C\C=C\[C@H](C)[C@H](O)[C@@H](C)[C@@H](O)[C@@H](C)[C@H](OC(C)=O)[C@@H]1C` [RIFAMPIN], the MIC99 in data set [1] worked out at 0.25 µM (≈ 0.206 µg/mL); in [2], 0.25 µM (≈ 0.206 µg/mL); with Mycobacterium avium [3], 32 µM (≈ 26.3 µg/mL); against Mycobacterium avium [4], 62 µM (≈ 51 µg/mL); against Mycobacterium kansasii [5] it was 0.125 µM (≈ 0.103 µg/mL); with Mycobacterium kansasii [6] it was 0.25 µM (≈ 0.206 µg/mL). The MIC99 against Mycobacterium kansasii [7] is 0.25 µM (≈ 0.206 µg/mL); with Mycobacterium kansasii [8] it was 0.125 µM (≈ 0.103 µg/mL); in the data set on Mycobacterium kansasii [9], 0.25 µM (≈ 0.206 µg/mL); against Mycobacterium kansasii [10] it was 0.25 µM (≈ 0.206 µg/mL); in [11], above 8 µM.
Consider `O=[N+]([O-])c1cc(CSc2nnc(-c3ccc(Cl)cc3)n2Cc2ccccc2)cc([N+](=O)[O-])c1`, for which the MIC99 is 4 µM (≈ 1.93 µg/mL) in data set [1]; 4 µM (≈ 1.93 µg/mL) in data set [2]; 250 µM (≈ 120 µg/mL) against Mycobacterium avium [3]; 250 µM (≈ 120 µg/mL) in the data set on Mycobacterium avium [4]; 4 µM (≈ 1.93 µg/mL) against Mycobacterium kansasii [5]; 8 µM (≈ 3.86 µg/mL) in the data set on Mycobacterium kansasii [6]. The MIC99 in the data set with Mycobacterium kansasii [7], with Mycobacterium kansasii [8], against Mycobacterium kansasii [9] and in the data set with Mycobacterium kansasii [10] was 8 µM (≈ 3.86 µg/mL) in each case. In addition, the result (in the data set with Staphylococcus aureus [13]; in the data set with Staphylococcus aureus [14]; in [15]; in the data set with Enterococcus faecalis; in the data set with Escherichia coli; in the data set with Klebsiella pneumoniae) was inactive. Further, the outcome in the data set on Serratia marcescens, in the data set with Pseudomonas aeruginosa, in the data set with Candida albicans, in the data set with Pichia kudriavzevii, in the data set with Candida parapsilosis and in the data set with Candida tropicalis was inactive. For the same compound, the result (with Aspergillus fumigatus; in the data set with Aspergillus flavus; in the data set on Lichtheimia corymbifera; in data set [16]) was inactive. For the same compound, the 50% inhibitory concentration (IC50) with HepG2 and in the data set with A-431 was above 30 µM each time. Besides, the viability at 48 h, 30 µM in [17] was 104%; in data set [18], 73%.
In data set [11], `NCC[C@H](O)C(=O)N[C@@H]1C[C@H](N)[C@@H](O[C@H]2O[C@H](CN)[C@@H](O)[C@H](O)[C@H]2O)[C@H](O)[C@H]1O[C@H]1O[C@H](CO)[C@@H](O)[C@H](N)[C@H]1O` [AMIKACIN] yielded an MIC99 above 32 µM.

These data come from ChEMBL document CHEMBL4373711, “Development of 3,5-Dinitrophenyl-Containing 1,2,4-Triazoles and Their Trifluoromethyl Analogues as Highly Efficient Antitubercular Agents Inhibiting Decaprenylphosphoryl-β-d-ribofuranose 2'-Oxidase” (J Med Chem, 2019).
